Among the data in ChEMBL document CHEMBL2169822, “Discovery and optimization of 1,3,4-trisubstituted-pyrazolone derivatives as novel, potent, and nonsteroidal farnesoid X receptor (FXR) selective antagonists” (J Med Chem, 2012) are Activity and inhibition values, retold here.

The test system of one assay is Mus musculus. Description: Reduction of serum triglyceride level in cholesterol-fed C57BL/6 mouse at 50 mg/kg, po after 10 days. It counts as functional. Set-up: scale not given: the % may be the effect or the level left. The gist of the method:
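Male C57BL/6 mice, 8–12 weeks old, were randomized into five groups of nine. Control mice had ground chow; the other groups had chow with 2% cholesterol. Compound (50 or 100 mg/kg) or reference (100 mg/kg) was suspended in 0.5% CMC-Na and given by oral gavage; control and vehicle mice got 0.5% CMC-Na. Serum and hepatic triglyceride and total cholesterol were measured.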

Assay [1] deals with T1, Bile acid receptor (Homo sapiens) (UniProt Q96RI1).
T1 sequence (whole entry): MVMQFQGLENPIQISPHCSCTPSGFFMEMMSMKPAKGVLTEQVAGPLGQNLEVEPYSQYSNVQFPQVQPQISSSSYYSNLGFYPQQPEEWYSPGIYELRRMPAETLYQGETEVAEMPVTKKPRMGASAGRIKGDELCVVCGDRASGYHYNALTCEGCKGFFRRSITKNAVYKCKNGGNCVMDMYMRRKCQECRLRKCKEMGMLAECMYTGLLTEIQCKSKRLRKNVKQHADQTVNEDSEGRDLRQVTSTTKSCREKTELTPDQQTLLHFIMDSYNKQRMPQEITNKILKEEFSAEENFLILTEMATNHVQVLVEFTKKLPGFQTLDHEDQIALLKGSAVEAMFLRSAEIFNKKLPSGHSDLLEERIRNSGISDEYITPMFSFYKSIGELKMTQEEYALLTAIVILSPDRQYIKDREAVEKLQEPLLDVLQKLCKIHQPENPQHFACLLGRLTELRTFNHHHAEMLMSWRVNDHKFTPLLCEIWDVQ
Description: Antagonist activity at human FXR in human HepG2 cells assessed as inhibition of CDCA induced decrease of Cyp7A1 gene expression at 5 to 40 uM after 24 hrs by RT-PCR analysis. The assay is classed as functional, cell-based. The method in brief: (§1)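 HepG2 cells in 6-well plates were treated with varied concentrations of compound, with or without 100 μM CDCA, for 24 h. Total RNA was taken with TRIzol and cDNA made by reverse transcription. Cyp7A1, SHP, BSEP and SREBP1c mRNA were measured by quantitative RT-PCR and normalized to β-actin. Three independent experiments.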

The target of assay [2] is T1, Bile acid receptor (Homo sapiens). Briefly: Antagonist activity at human FXR in human HepG2 cells assessed as inhibition of CDCA induced SREBP1c gene expression at 5 to 40 uM after 24 hrs by RT-PCR analysis. It counts as functional, cell-based. The method in brief: as §1
In the next assay the test system is HEK-293T. Description: Antagonist activity at FXRalphaLBD expressed in HEK293T cells co-expressing GAL4 DBD assessed as inhibition of CDCA-induced transactivation at 60 uM after 18 hrs by luciferase reporter gene assay. The assay is classed as functional, cell-based. Conditions: Homo sapiens. The method in brief: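 Mammalian one-hybrid assay in HEK293T cells cotransfected with pCMX-Gal4DBD-FXRαLBD, UAS-TK-Luc reporter and pRL-SV40 Renilla vector. Cells were exposed to vehicle or compound for 18 h, with or without 20 μM CDCA. Read-out was dual-luciferase. Three independent experiments.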
For orientation: Reporter assays use an easily measured gene product as a stand-in for the process of interest.

The target in assay [3] is T2, Progesterone receptor (Homo sapiens) (UniProt P06401).
T2 sequence (whole entry): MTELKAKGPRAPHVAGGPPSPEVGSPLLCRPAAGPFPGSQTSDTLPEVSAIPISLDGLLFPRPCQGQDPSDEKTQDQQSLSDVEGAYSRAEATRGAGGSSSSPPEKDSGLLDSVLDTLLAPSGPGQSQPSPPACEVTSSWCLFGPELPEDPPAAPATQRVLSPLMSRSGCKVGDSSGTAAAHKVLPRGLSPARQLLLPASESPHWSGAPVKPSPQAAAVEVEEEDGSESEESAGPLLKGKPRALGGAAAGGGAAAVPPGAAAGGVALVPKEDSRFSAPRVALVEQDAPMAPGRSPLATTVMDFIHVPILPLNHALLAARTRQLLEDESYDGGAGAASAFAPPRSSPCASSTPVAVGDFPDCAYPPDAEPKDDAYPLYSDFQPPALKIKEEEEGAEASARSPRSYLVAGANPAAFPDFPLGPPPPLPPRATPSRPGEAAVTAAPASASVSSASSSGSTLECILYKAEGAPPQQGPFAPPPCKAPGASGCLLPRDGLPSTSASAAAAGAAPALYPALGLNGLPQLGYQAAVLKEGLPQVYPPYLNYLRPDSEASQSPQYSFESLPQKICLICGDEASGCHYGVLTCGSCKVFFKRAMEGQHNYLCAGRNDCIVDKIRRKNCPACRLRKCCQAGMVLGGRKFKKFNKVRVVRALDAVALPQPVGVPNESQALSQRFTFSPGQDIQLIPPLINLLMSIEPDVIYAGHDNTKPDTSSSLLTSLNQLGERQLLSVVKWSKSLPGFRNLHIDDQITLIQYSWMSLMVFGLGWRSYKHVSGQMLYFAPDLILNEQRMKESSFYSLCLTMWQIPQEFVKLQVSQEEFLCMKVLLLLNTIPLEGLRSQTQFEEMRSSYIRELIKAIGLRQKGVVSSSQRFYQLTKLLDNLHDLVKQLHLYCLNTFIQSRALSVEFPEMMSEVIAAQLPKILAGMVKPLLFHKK
Description: Agonist activity at recombinant PR-LBD expressed in HEK293T cells co-expressing GAL4 DBD at 20 uM by transactivation assay. The assay is classed as functional, cell-based. Conditions: HEK-293T. The method in brief:
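One-hybrid assay in HEK293T cells cotransfected with a Gal4 DBD–NR-LBD fusion (RXRα, LXRα, GR, PR, PPARδ or PPARγ) plus UAS-TK-Luc reporter. Compound was 20 μM, given alone or with agonist: 9cRA 0.1 μM (RXRα), TO901317 0.5 μM (LXRα), dexamethasone 50 nM (GR), progesterone 100 nM (PR), GW1516 10 μM (PPARδ), rosiglitazone 10 μM (PPARγ). Luciferase read-out; three independent experiments.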

The nature of assay [4]: Agonist activity at GST tagged human recombinant FXRalphaLBD expressed in Escherichia coli BL21 cells assessed as SRC-1 co-activator association at 40 uM after 30 mins by HTRF assay. The assay is classed as functional. The method in brief: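 HTRF coactivator recruitment: 10 nM GST-human FXRαLBD (residues 238–473, E. coli BL21(DE3)), 0.83 nM anti-GST-Eu cryptate, 100 nM biotin-SRC1 peptide, 41.75 nM SA/XL665. Buffer was 50 mM Hepes pH 7.0, 125 mM KF, 0.125% CHAPS, 0.05% dry milk. Compound alone or with CDCA, 30 min at room temperature. Signal was 1000×(668/620 nm). Primary screen at 40 μM; IC50 as mean ± SE, three experiments.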

The structures appear in SMILES notation. The source made the active and inactive calls. No cut-off for these calls is given here.

As to `COc1cc(/C=C2\C(=O)N(c3cccc([N+](=O)[O-])c3)N=C2c2ccccc2)ccc1O`, the results for the Activity (in the assay with Mus musculus; in assay [4]) were 48.4% and <5%, respectively. The inhibition entry (in assay [1]; in assay [2]; with HEK-293T) was “Active” throughout. The result in assay [3] was inactive.
